According to ChEMBL document CHEMBL4028805, “Phenylthiazole Antibacterial Agents Targeting Cell Wall Synthesis Exhibit Potent Activity in Vitro and in Vivo against Vancomycin-Resistant Enterococci” (J Med Chem, 2017):
≈ marks a conversion by molar mass, not a printed value. Calls of active or inactive are those of the source.

What was measured:
[1] = test system: Pseudomonas aeruginosa; test: Antibacterial activity against Pseudomonas aeruginosa ATCC 15442 after 18 to 22 hrs in absence of colistin by broth microdilution method; type: functional
[2] = test system: HRT-18 cell line; test: Cytotoxicity against human HRT18 cells assessed as reduction in cell viability up to 20 ug/ml after 2 hrs by MTS assay; type: cell-based; conditions: hrt-18, 2 h
In short: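 HRT-18 cells maintained in RPMI-1640 with 10% fetal horse serum at 37 °C, 5% CO2. Exposed to 5, 10, 20 or 40 μg/mL for 2 or 24 h, then MTS added and absorbance read at 490 nm. Viability expressed relative to untreated cells, n ≥ 3, one-way ANOVA with Dunnett's test.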

[3] = test system: Klebsiella pneumoniae; test: Antibacterial activity against Klebsiella pneumoniae BAA-1706 after 18 to 22 hrs in absence of colistin by broth microdilution method; type: functional
[4] = test system: Enterococcus faecium; test: Antibacterial activity against vancomycin-resistant Enterococcus faecium ATCC HM-968 after 14 serial passages measured after 18 hrs by broth microdillution method; type: functional
In short: (§1)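 Multi-step selection over 14 passages in two weeks. McFarland 0.5 inoculum diluted 1:300 in TSB (E. faecalis) or BHI (E. faecium) to 1 × 10^5 CFU/mL. Each passage reinoculated at ~5 × 10^5 CFU/mL from the sub-inhibitory well of the previous plate. Compounds serially diluted in triplicate, incubated ≥18 h at 37 °C, MIC read visually. Resistance defined as >4-fold MIC rise.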

[5] = test system: Enterococcus faecium; test: Potentiation of vancomycin-induced antibacterial activity against Enterococcus faecium ATCC 700221 assessed as fold reduction in vancomycin MIC preincubated for 30 mins followed by vancomycin addition measured after 18 to 21 hrs; type: functional
In short: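 VRE suspensions at 5×10^5 CFU/mL preincubated with compound at ½ × MIC for 30 min at room temperature. […] Fold reduction calculated as vancomycin MIC alone over MIC in combination.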

[6] = test system: Pseudomonas aeruginosa; test: Antibacterial activity against Pseudomonas aeruginosa ATCC 15442 after 18 to 22 hrs in presence of 1/4 times MIC colistin by broth microdilution method; type: functional
In short: (§2)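 Broth microdilution per CLSI guidelines. Gram-negatives grown in TSB. Each strain tested alone and again with colistin at ¼ × MIC to permeabilize the outer membrane. Plates incubated at 37 °C for 18–22 h. MIC read as the lowest concentration showing no visible growth.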

[7] = Inhibition of Escherichia coli UPPS using IPP and FPP as substrate preincubated for 30 mins followed by substrate addition measured after 20 mins by malachite green phosphate assay
In short: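 Purified E. coli UPPS preincubated 30 min at room temperature with inhibitor (200 to 0.2 μM) in 100 mM HEPES, 50 mM NaCl, 0.5 mM MgCl2, 0.02% DDM, pH 7.5. Then 10 μM IPP and FPP added with 0.375 U/mL inorganic phosphatase. Phosphate read by malachite green at 620 nm. IC50 from dose-response curves.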

[8] = test system: Enterococcus faecalis; test: Inhibition of UPPP-mediated peptidoglycan biosynthesis in Enterococcus faecalis NR-31975 assessed as accumulation of UDP-N-acetylmuramyl-pentapeptide at 10 times MIC after 30 mins by HPLC-MS analysis
In short: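 Pellets boiled 30 min. UDP-N-acetylmuramyl-pentapeptide measured by HPLC-TOF MS on a phenyl column, 5–20% acetonitrile/0.1% formic acid gradient, positive ESI.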

[9] = test system: Escherichia coli; test: Antibacterial activity against tolC deficient Escherichia coli assessed as cell lysis at 25 ug/ml after 30 mins in presence of sucrose by FM4-64/DAPI/SYTOX Green staining-based deconvolution microscopic analysis; type: functional
[10] = test system: Escherichia coli; test: Antibacterial activity against Escherichia coli O157:H7 ATCC 35150 after 18 to 22 hrs in absence of colistin by broth microdilution method; type: functional
[11] = test system: Enterococcus faecalis; test: Antibacterial activity against vancomycin-resistant Enterococcus faecalis ATCC 51299 assessed as ratio of MIC after and before 6 serial passages measured after 18 hrs by broth microdillution method; type: functional; in short: as §1
[12] = test system: Enterococcus faecalis; test: Synergistic antimicrobial activity against Enterococcus faecalis ATCC 49533 after 20 hrs in presence of ciprofloxacin by checkerboard assay; type: functional
In short: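 Checkerboard in TSB with a starting inoculum of 1×10^5 CFU/mL. Compound and antibiotic diluted from 2× or 4× MIC along perpendicular axes. Incubated 20 h at 37 °C. ΣFIC calculated: ≤0.5 synergy, >0.5 to <2 additive, 2–4 indifference, >4 antagonism.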

[13] = test system: Enterobacter cloacae; test: Antibacterial activity against Enterobacter cloacae BAA-1154 after 18 to 22 hrs in absence of colistin by broth microdilution method; type: functional
[14] = test system: Bacillus subtilis; test: Antibacterial activity against Bacillus subtilis assessed as pool of membranes at 5 times MIC after 2 hrs in presence of methylsulfonyl methane by phase contrast microscopic analysis; type: functional
In short: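 B. subtilis grown in LB at 37 °C to OD600 ~0.2, then treated at 5 × MIC with MSM for osmotic stabilisation. At 2 h, stained with FM 4-64 (1 μg/mL), DAPI (1 μg/mL) and SYTOX Green (1 μg/mL). Imaged by deconvolution fluorescence and phase contrast microscopy.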

[15] = test system: Enterobacter cloacae; test: Antibacterial activity against Enterobacter cloacae BAA-1154 after 18 to 22 hrs in presence of 1/4 times MIC colistin by broth microdilution method; type: functional; in short: as §2
[16] = Induction of proton motive force collapse in Escherichia coli inverted membrane vesicle in presence of succinate/O2-driven PMF generation system by ACMA-based fluorescence assay; type: functional, cell membranes
In short: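 E. coli inverted membrane vesicles (0.1 mg/mL membrane protein) with 2 μM ACMA and 0.5 mM ATP or succinate, in 10 mM HEPES-KOH, 5 mM MgSO4, 100 mM KCl, pH 7.5. Proton gradient followed by ACMA fluorescence (ex 410/em 480 nm). EC50 taken from dose-response curves. CCCP used as reference uncoupler.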

[17] = test system: Acinetobacter baumannii; test: Antibacterial activity against Acinetobacter baumanii ATCC 19606 after 18 to 22 hrs in absence of colistin by broth microdilution method; type: functional; conditions: ATCC 19606 = CIP 70.34 = JCM 6841; in short: as §2
[18] = test system: Enterococcus faecalis; test: Potentiation of gentamicin-induced antibacterial activity against Enterococcus faecalis ATCC 51299 assessed as gentamicin MIC preincubated for 30 mins followed by gentamicin addition measured after 18 to 21 hrs; type: functional
In short: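 Enterococcal suspensions at 5×10^5 CFU/mL preincubated with compound at ½ × MIC for 30 min at room temperature.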

[19] = test system: Escherichia coli; test: Antibacterial activity against tolC deficient Escherichia coli assessed as formation of misshapen cells at 25 ug/ml after 2 hrs in presence of sucrose by FM4-64/DAPI/SYTOX Green staining-based deconvolution microscopic analysis; type: functional
[20] = test system: Enterococcus faecalis; test: Antibacterial activity against vancomycin-resistant Enterococcus faecalis HM-201 infected in Caenorhabditis elegans AU37 assessed as reduction in bacterial burden at 20 ug/ml after 18 hrs by CFU-based […] analysis relative to control; type: functional; design: scale not given: the % may be the effect or the level left
In short: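 C. elegans AU37 adults infected on an E. faecalis HM-201 lawn for 2 h, washed in M9, 20–25 worms per well. Treated in triplicate with 20 μg/mL, with water as negative control. Worms washed, lysed with silicon carbide by vortexing, diluted serially and plated on TSA with 50 μg/mL gentamicin. CFU counted after 18 h at 37 °C and expressed as % reduction versus untreated worms.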

For `CCCCc1ccc(-c2nc(C)c(/C(C)=N/NC(=N)N)s2)cc1`, the MIC [1] was 64 µg/mL (≈ 194 µM), the Activity [2] was “Non-Toxic” and the MIC [3] was 16 µg/mL (≈ 48.6 µM). For the same compound, the Activity [4] was “Active”, the “fold change (FC)” value [5] was 256 and the MIC [6] was 1 µg/mL. For the same compound, the IC50 [7] was 19 µM, the inhibition [8] was “Active” and the Activity [9] was “Active”. For the same compound, the MIC [10] was 16 µg/mL (≈ 48.6 µM), the Ratio [11] was 1 and the “fractional inhibitory concentration index (FICI)” value [12] was 0.63 - 1. For the same compound, the MIC [13] was 64 µg/mL (≈ 194 µM), the Activity [14] was “Active” and the MIC [15] was 1 µg/mL. The EC50 [16] was 25 µM, the MIC [17] was 8 µg/mL (≈ 24.3 µM) and the Activity [18] was “inactive”. For the same compound, the Activity [19] was “Active” and the Activity [20] was 89%.
